# STAT3 act-1: STAT3 signaling activation | U3A cells, IL-6 STAT3-luciferase reporter, luminescence; 100% = signal with IL-6 EC80 alone | activation (% of control), % at 5.6 µM | hit rate 0.91% among 190,000 | AID 871;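 active means activation above the screen-wide mean of compound activation plus 3 SD, cut at about 130% in these data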;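 further: 0% = background luminescence of wells with medium and substrate only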
#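 System – human U3A cells carrying STAT3-luciferase construct · Probe or stimulus – Interleukin-6, 33 ng/mL · Schedule – compound 1 h, then IL-6 6 h at 37 °C · Signal – luminescence from STAT3-driven luciferase reporter · Evaluation – percent of IL-6-only median luminescence · Benchmarks – IL-6-only high control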
# STAT1 blocker: STAT1 signaling inhibition; hit rate 0.35% among 200,000; AID 920; NIH 3T3 STAT1-luciferase reporter, IFN-gamma, luminescence; inhibition, % at 5.5 µM;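 active means inhibition above a set limit, the mean inhibition across all tested compounds plus 3 SD, cut at about 34% in these data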;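 further: 0% = IFN-gamma with DMSO and 100% = IFN-gamma with 300 µM nifuroxazide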
# STAT1 act-1: increases IFN-gamma driven STAT1 reporter signal; NIH 3T3 STAT1-luciferase reporter, luminescence; 100% = IFN-gamma alone, no compound; activation (% of control), % at 5.5 µM; hit rate 2.6% among 200,000;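 active means activation above the screen-wide mean activation plus 3 SD, cut at about 130% in these data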;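 further: raw ratio to IFN-gamma control signal so 100% means no change and 0% no light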
# FLuc stim CS: firefly luciferase counter-screen for stimulation assays; AID 1027; ATPlite luciferase biochemical, luminescence, 10 min; 0 = ATP-free wells, 1 = DMSO control; P08659; activation factor at 10 µM; 200,000 tested, under 10 active;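 active means luciferase activation factor, scaled between plate controls, of at least 2 with compound at 10 µM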
# Target sequence (P08659 whole entry, looked up): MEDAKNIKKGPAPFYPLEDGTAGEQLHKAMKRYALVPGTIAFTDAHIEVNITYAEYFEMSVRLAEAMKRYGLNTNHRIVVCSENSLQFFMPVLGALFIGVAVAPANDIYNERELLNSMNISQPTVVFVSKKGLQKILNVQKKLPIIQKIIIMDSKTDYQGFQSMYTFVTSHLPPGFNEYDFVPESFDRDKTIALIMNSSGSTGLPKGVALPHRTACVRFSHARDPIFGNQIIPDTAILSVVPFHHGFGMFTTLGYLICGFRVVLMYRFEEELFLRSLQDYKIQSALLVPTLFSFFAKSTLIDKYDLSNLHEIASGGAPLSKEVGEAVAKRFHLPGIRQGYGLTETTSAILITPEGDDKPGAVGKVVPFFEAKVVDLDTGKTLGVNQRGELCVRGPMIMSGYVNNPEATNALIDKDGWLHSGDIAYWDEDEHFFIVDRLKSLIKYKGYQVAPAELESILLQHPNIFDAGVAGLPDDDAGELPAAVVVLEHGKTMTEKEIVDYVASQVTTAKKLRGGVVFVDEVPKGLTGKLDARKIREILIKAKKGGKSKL
#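 Material: Luciferase/luciferin reagent mix; Doses: test compounds dosed from 2 mM stocks in 100% DMSO; Schedule: 10 min incubation after luciferase reagent addition, room temperature; Measured by: luminescence from luciferase reaction; Read-out: luminescence gain marking luciferase activators.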
# FLuc inhib CS: counter-screen for luciferase assay inhibitors: firefly luciferase inhibition. P08659. ATPLite firefly luciferase biochemical luminescence, 10 min. inhibition, % at 10 µM. hit rate 1.5% among 200,000. AID 1006;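 active means inhibition above about 50% when tested at 10 µM, limit read from the data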
# STAT3 inh: inhibitors of IL-6 induced STAT3 signaling; hit rate 0.89% among 190,000; U3A cells, IL-6 STAT3-luciferase reporter, luminescence; host cell line lacks STAT1; AID 862; inhibition, % at 5.5 µM;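 active means inhibition above the mean inhibition across all screened compounds plus 3 SD, cut at about 44% in these data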;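 further: 0% = DMSO only wells and 100% = 100 µM nifuroxazide control wells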
# STAT3 act-2: STAT3 activation, confirmation assay; hit rate 64% among 1,200; potentiation (% of control), % at 5.7 µM; U3A STAT3-luciferase reporter, IL-6 potentiation, luminescence; U3A cells lack STAT1; 100 means same as IL-6 alone; shares compounds with STAT3 act-1; AID 1267;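 active means percent activation of the STAT3 luciferase reporter above a set limit taken from the earlier primary screen, cut at about 130% in these data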;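 further: 0% = background signal of medium plus substrate and 100% = median of IL-6 with DMSO wells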
# NFkB act 2: activates NF-kappaB, counter-screen to STAT3 activators. hit rate 11% among 1,200. activation (% of control), % at 5.7 µM. AID 1309. shares compounds with STAT3 act-1. human cells, NF-kappaB reporter activation; in the data active means activation above about 120%;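 further: reporter induced by TNF-alpha stimulation; 100% = median of stimulated DMSO wells and 0% = no signal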
# STAT1 act-2: activates STAT1, counter-screen to STAT3 activators | AID 1318 | activation (% of control), % at 5.7 µM | NIH 3T3 STAT1-luciferase reporter, IFN-gamma, luminescence | hit rate 13% among 1,200 | shares compounds with STAT3 act-1;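 active means activation above the solvent-only control well mean plus 3 SD, set per screening run, cut at about 120% in these data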;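 further: 100% = IFN-gamma with DMSO median signal so 100% means no change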
# Active calls of the source: *; · = not tested or not shown. An excerpt weighted towards active compounds, which were near 4.9% of everything screened.
SMILES,STAT3 act-1,STAT1 blocker,STAT1 act-1,FLuc stim CS,FLuc inhib CS,STAT3 inh,STAT3 act-2,NFkB act 2,STAT1 act-2
Clc1cccc(/C=N/Nc2nnc(Cl)c3ccccc23)c1,140.4*,-0.4,100.4,1,3.3,-39.3,127.9,112.6,117.3
COc1ccc(-c2ccc(-c3nnc(-c4cc(OC)ccc4OC)o3)cc2)cc1,138.3*,-1.1,101.0,1.1,-7.7,-42.3,83.9,105.1,102.6
O=C(CS(=O)(=O)c1ccc2ccccc2c1)N1CCCCCC1,88.5,-4.9,103.4,1,-0.2,17.2,·,·,·
CCN1C(=O)/C(=C/c2ccc(C)o2)N(C)C1=S,86.5,12.8,88.4,1,2.1,15.0,·,·,·
CCCc1cc2c(=O)c(-c3nc4ccccc4s3)c(COCC(=O)O)oc2cc1O,151.2*,2.4,96.7,0.9,7.4,-57.5,146.5*,115.9,104.5
O=C(O)c1sccc1SCc1ccc(Cl)cc1Cl,137.3*,-0.2,100.2,1,-1.4,-39.2,116.1,103.4,90.7
O=C(C1=NNCC1c1ccccc1)C1CO1 (stereo not given),104.1,-0.1,100.1,1,-3.2,-7.7,·,·,·
O=C(NCCCN1CCOCC1)C(=O)NCc1ccccc1Cl,100.0,-16.4,114.1,1,-3.5,3.6,·,·,·
COc1ccc(-n2nc3ccccc3n2)cc1,109.3,-17.7,116.5,0.9,7.5,-7.5,·,·,·
Fc1cccc2sc(Nc3nc4c(F)cccc4s3)nc12,155.6*,-4.1,103.6,1,0.7,-71.6,181.7*,122.2*,119.5
COc1nc(Nc2ccc([N+](=O)[O-])cc2)nc(NC2CCCCC2)n1,89.2,3.8,96.0,1.1,-6.1,15.1,·,·,·
Cn1c(-[n+]2c(-c3ccccc3)cc(-c3ccccc3)cc2-c2ccccc2)nc2c([N+](=O)[O-])cccc21,150.5*,11.3,89.7,1.1,-5.6,-52.9,147.0*,104.2,98.5
Cc1cccc2sc(NC(=O)CSc3nc4ccccc4o3)nc12,136.4*,9.0,92.6,1,0.6,-43.5,115.2,102.2,94.0
COc1ccc2nc(NC(=O)Nc3cccc4ccccc34)sc2c1,105.5,-26.4,122.9,0.8,15.0,-5.2,·,·,·
O=C(C1CCC1)N1CCc2cc(S(=O)(=O)NC3CCCC3)ccc21,94.7,3.2,97.1,1,-3.6,9.4,·,·,·
COc1cccc(/C=N/NC(=O)CN2CC(c3ccccc3)CC2=O)c1O (stereo not given),97.9,0.6,99.4,0.8,24.1,10.6,·,·,·
CCn1cc(Br)c(C(=O)Nc2cccc(Cl)c2)n1,110.2,-6.5,108.3,1,0.5,-8.3,·,·,·
CC(=O)Nc1cccc(NC(=O)CSc2ccc(-c3cccnc3)nn2)c1,140.4*,-5.3,105.0,0.9,5.5,-51.1,114.5,98.5,106.0
Cc1csc(NC(=O)c2cccs2)n1,109.8,-22.5,121.8,0.9,10.2,-8.5,·,·,·
CN(C)c1ccc2c(c1)OC(N)=C(C#N)C2c1cccc(F)c1 (stereo not given),145.8*,-11.3,112.0,1,-3.7,-50.3,100.1,153.1*,112.5
O=c1c2ccccc2nc(SCc2nc3ccccc3s2)n1CCCO,137.1*,-29.5,126.7,0.8,17.4,-34.8,151.4*,120.8*,151.2*
CCCCC(=O)NC(=S)Nc1ccc(NC(=O)C(C)C)c(OC)c1,97.0,-0.3,98.5,1,-2.6,5.8,·,·,·
COc1cc2c(cc1NC(=O)C(C)Sc1cccc[n+]1[O-])oc1ccccc12 (stereo not given),136.3*,-18.0,116.1,1.1,-5.7,-42.7,138.8*,112.3,114.9
O=C(NC1=NCCS1)c1cccs1,104.8,2.0,98.2,1,-4.2,-1.3,·,·,·
Cc1[nH]c2ccccc2c1/C=N/Nc1ccc(F)cc1F,154.8*,-14.1,112.7,0.9,9.5,-58.6,142.0*,107.9,121.1*
SMILES,STAT3 act-1,STAT1 blocker,STAT1 act-1,FLuc stim CS,FLuc inhib CS,STAT3 inh,STAT3 act-2,NFkB act 2,STAT1 act-2
Cn1nc(-c2ccc(Cl)cc2)c2cc(C(=O)NC3CC3)sc21,174.0*,-0.9,100.8,1,-1.3,-85.6,184.7*,123.0*,135.1*
CC(C)C(=O)Nc1ccc(NC(=O)c2ccc([N+](=O)[O-])cc2Cl)cc1,90.6,-4.7,104.2,1,0.0,13.1,·,·,·
CCn1c(N2CCN(CC(=O)c3c[nH]c4ccccc34)CC2)nc2c1c(=O)[nH]c(=O)n2C,142.1*,8.1,92.6,1,-1.7,-46.8,136.8*,109.7,97.7
CN(O)/C=C1\C(=O)Nc2ccccc21,142.4*,-2.6,102.4,1,-0.8,-49.8,114.8,98.4,103.3
COc1cc2c(cc1NC(=O)c1cccnc1)oc1ccccc12,109.1,-27.7,125.4,1,-3.5,-10.6,·,·,·
CCOc1cc(C2Nc3ccccc3C(=O)N2c2ccccc2)c(Br)cc1OCC(=O)O (stereo not given),106.5,-8.8,107.8,1.1,-7.1,-2.5,·,·,·
COc1ccc2nc(N=Nc3c(O)ccc4ccccc34)sc2c1,136.7*,11.1,89.2,0.8,16.3,-42.6,132.5,102.7,89.5
COC(=O)/C(=C/Nc1cccc2ccccc12)[N+](=O)[O-],173.1*,10.6,90.3,1,-2.6,-76.9,134.8*,108.3,99.3
CN(C)S(=O)(=O)c1cccc(C(=O)N2CCc3ccccc32)c1,147.8*,3.7,97.3,1,-3.1,-52.8,125.9,108.5,107.6
c1cncc(-c2noc(-c3cccc4ccccc34)n2)c1,188.5*,-28.4,125.7,0.8,19.1,-105.7,176.4*,123.7*,147.9*
CC(=O)Nc1ccc(NC(=O)CCCSc2nc3ccccc3s2)cc1,140.2*,-1.3,100.7,1,2.8,-46.0,128.8,104.0,98.3
O=C1CC(Nc2ccc3ccccc3c2)C(=O)N1Cc1ccccc1 (stereo not given),137.6*,-4.5,104.2,1,-3.3,-36.2,135.1*,103.5,103.1
Cc1cc(C)cc(NC(=O)Cn2nnc3ccccc3c2=O)c1,109.2,-4.2,103.9,1.1,-6.4,-5.6,·,·,·
COc1cc([C@@H]2c3cc4c(cc3[C@H](O)[C@H]3COC(=O)[C@H]23)OCO4)cc(OC)c1OC,152.3*,-14.4,113.1,1.1,-7.0,-56.8,118.1,163.9*,107.8
Cc1ccc2nsnc2c1NS(=O)(=O)c1c(C)ccc2nsnc12,120.4,-1.7,101.6,1,-3.7,-14.3,·,·,·
Cc1ccc(-n2nc(C)cc2NC(=O)c2ccc(C)s2)cc1,135.9*,-0.2,100.2,1,-4.5,-37.0,113.8,102.0,97.0

# Bioassay records (PubChem BioAssay)
